According to ChEMBL document CHEMBL4325889, “Natural products hybrids: 3,5,4'-Trimethoxystilbene-5,6,7-trimethoxyflavone chimeric analogs as potential cytotoxic agents against diverse human cancer cells” (Eur J Med Chem, 2019):

Key:
Assay type in all cases: functional
HCC 2998 = assay: Growth inhibition of human HCC2998 cells at 10 uM after 48 hrs by SRB assay relative to control; conditions: HCC 2998, 48 h, read-out: GI
Method in brief: (§1)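 Screened at the National Cancer Institute by the standard NCI protocol using the sulforhodamine B assay, which measures cellular protein. Single dose of 10 µM. Result is percent growth inhibition; values above 100% mean cell number fell below the initial population. Values are the average of duplicates.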

786-0 = assay: Growth inhibition of human 786-0 cells at 10 uM after 48 hrs by SRB assay relative to control; conditions: 786-0, 48 h, read-out: GI; method in brief: as §1
SN12C = assay: Growth inhibition of human SN12C cells at 10 uM after 48 hrs by SRB assay relative to control; conditions: read-out: GI; method in brief: as §1
A549 = assay: Growth inhibition of human A549 cells at 10 uM after 48 hrs by SRB assay relative to control; conditions: A549, 48 h, read-out: GI; method in brief: as §1
RXF 393 = assay: Growth inhibition of human RXF393 cells at 10 uM after 48 hrs by SRB assay relative to control; conditions: RXF 393, 48 h, read-out: GI; method in brief: as §1
UACC-257 = assay: Growth inhibition of human UACC257 cells at 10 uM after 48 hrs by SRB assay relative to control; conditions: UACC-257, 48 h, read-out: GI
Method in brief: (§2)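 NCI screen against its human cancer cell line panel by the standard NCI protocol, SRB protein stain. Single dose of 10 μM. Percent growth inhibition versus control; values above 100% mean the cell population fell below the starting number. Each value is the mean of duplicates.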

K562 = assay: Growth inhibition of human K562 cells at 10 uM after 48 hrs by SRB assay relative to control; conditions: K562, 48 h, read-out: GI; method in brief: as §1
SK-MEL-28 = assay: Growth inhibition of human SK-MEL-28 cells at 10 uM after 48 hrs by SRB assay relative to control; conditions: SK-MEL-28, 48 h, read-out: GI; method in brief: as §1
RPMI-8226 = assay: Growth inhibition of human RPMI8226 cells at 10 uM after 48 hrs by SRB assay relative to control; conditions: RPMI-8226, 48 h, read-out: GI; method in brief: as §1
NCI-H226 = assay: Growth inhibition of human NCI-H226 cells at 10 uM after 48 hrs by SRB assay relative to control; conditions: NCI-H226, 48 h, read-out: GI; method in brief: as §1
NCI-H322M = assay: Growth inhibition of human NCI-H322M cells at 10 uM after 48 hrs by SRB assay relative to control; conditions: read-out: GI; method in brief: as §1
NCI-H23 = assay: Growth inhibition of human NCI-H23 cells at 10 uM after 48 hrs by SRB assay relative to control; conditions: NCI-H23, 48 h, read-out: GI; method in brief: as §1
DU-145 = assay: Growth inhibition of human DU145 cells at 10 uM after 48 hrs by SRB assay relative to control; conditions: DU-145, 48 h, read-out: GI; method in brief: as §1
MCF7 = assay: Growth inhibition of human MCF7 cells at 10 uM after 48 hrs by SRB assay relative to control; conditions: MCF7, 48 h, read-out: GI; method in brief: as §1
SF-295 = assay: Growth inhibition of human SF295 cells at 10 uM after 48 hrs by SRB assay relative to control; conditions: SF-295, 48 h, read-out: GI; method in brief: as §1
TK-10 = assay: Growth inhibition of human TK10 cells at 10 uM after 48 hrs by SRB assay relative to control; conditions: TK-10, 48 h, read-out: GI; method in brief: as §2
SNB-75 = assay: Growth inhibition of human SNB75 cells at 10 uM after 48 hrs by SRB assay relative to control; conditions: SNB-75, 48 h, read-out: GI; method in brief: as §2
SF-539 = assay: Growth inhibition of human SF539 cells at 10 uM after 48 hrs by SRB assay relative to control; conditions: SF-539, 48 h, read-out: GI; method in brief: as §1
MDA-MB-468 = assay: Growth inhibition of human MDA-MB-468 cells at 10 uM after 48 hrs by SRB assay relative to control; conditions: MDA-MB-468, 48 h, read-out: GI; method in brief: as §1
Hs-578T = assay: Growth inhibition of human Hs 578T cells at 10 uM after 48 hrs by SRB assay relative to control; conditions: read-out: GI; method in brief: as §1
IGROV-1 = assay: Growth inhibition of human IGROV1 cells at 10 uM after 48 hrs by SRB assay relative to control; conditions: IGROV-1, 48 h, read-out: GI; method in brief: as §1
LOX IMVI = assay: Growth inhibition of human LOXIMVI cells at 10 uM after 48 hrs by SRB assay relative to control; conditions: read-out: GI; method in brief: as §1
NCI/ADR-RES = assay: Growth inhibition of human NCI/ADR-RES cells at 10 uM after 48 hrs by SRB assay relative to control; conditions: read-out: GI; method in brief: as §1
SK-MEL-2 = assay: Growth inhibition of human SK-MEL-2 cells at 10 uM after 48 hrs by SRB assay relative to control; conditions: SK-MEL-2, 48 h, read-out: GI; method in brief: as §1
HL-60(TB) = assay: Growth inhibition of human HL-60(TB) cells at 10 uM after 48 hrs by SRB assay relative to control; conditions: HL-60, 48 h, read-out: GI
Method in brief: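 Run at NCI under its standard single-dose protocol against a leukemia cell panel. Cells were exposed to 10 µM; growth was read by sulforhodamine B staining of cellular protein and expressed as % growth inhibition versus untreated control. Values above 100% mean the cell population fell below the starting count (cytocidal). Each value is the average of duplicates.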

CCRF-CEM = assay: Growth inhibition of human CCRF-CEM cells at 10 uM after 48 hrs by SRB assay relative to control; conditions: read-out: GI; method in brief: as §1
HCT-15 = assay: Growth inhibition of human HCT15 cells at 10 uM after 48 hrs by SRB assay relative to control; conditions: HCT-15, 48 h, read-out: GI; method in brief: as §1
Malme-3M = assay: Growth inhibition of human MALME-3M cells at 10 uM after 48 hrs by SRB assay relative to control; conditions: read-out: GI; method in brief: as §1
SK-MEL-5 = assay: Growth inhibition of human SK-MEL-5 cells at 10 uM after 48 hrs by SRB assay relative to control; conditions: SK-MEL-5, 48 h, read-out: GI; method in brief: as §1
U-251 = assay: Growth inhibition of human U251 cells at 10 uM after 48 hrs by SRB assay relative to control; conditions: U-251, 48 h, read-out: GI; method in brief: as §2
HOP-92 = assay: Growth inhibition of human HOP92 cells at 10 uM after 48 hrs by SRB assay relative to control; conditions: HOP-92, 48 h, read-out: GI; method in brief: as §1
HCT-116 = assay: Growth inhibition of human HCT116 cells at 10 uM after 48 hrs by SRB assay relative to control; conditions: HCT-116, 48 h, read-out: GI; method in brief: as §1
COLO 205 = assay: Growth inhibition of human COLO205 cells at 10 uM after 48 hrs by SRB assay relative to control; conditions: COLO 205, 48 h, read-out: GI; method in brief: as §1
SR = assay: Growth inhibition of human SR cells at 10 uM after 48 hrs by SRB assay relative to control; conditions: read-out: GI; method in brief: as §2

Row | Structure (SMILES) | inhibition of growth at 10 µM (HCC 2998) [%] | inhibition of growth at 10 µM (786-0) [%] | inhibition of growth at 10 µM (SN12C) [%] | inhibition of growth at 10 µM (A549) [%] | inhibition of growth at 10 µM (RXF 393) [%] | inhibition of growth at 10 µM (UACC-257) [%] | inhibition of growth at 10 µM (SK-MEL-28) [%] | inhibition of growth at 10 µM (RPMI-8226) [%] | inhibition of growth at 10 µM (NCI-H226) [%] | inhibition of growth at 10 µM (NCI-H23) [%] | inhibition of growth at 10 µM (DU-145) [%] | inhibition of growth at 10 µM (MCF7) [%] | inhibition of growth at 10 µM (SF-295) [%] | inhibition of growth at 10 µM (TK-10) [%] | inhibition of growth at 10 µM (SNB-75) [%] | inhibition of growth at 10 µM (SF-539) [%] | inhibition of growth at 10 µM (MDA-MB-468) [%] | inhibition of growth at 10 µM (Hs-578T) [%] | inhibition of growth at 10 µM (IGROV-1) [%] | inhibition of growth at 10 µM (LOX IMVI) [%] | also measured
1 | COc1cccc(C(=O)Nc2cccc(-c3cc(=O)c4c(OC)c(OC)c(OC)cc4o3)c2)c1 | 19.5 | 47.2 | 38.7 | 44.1 | 28.9 | 3.66 | 27 | 83.2 | 28 | 33.9 | 32.6 | 21.3 | 42.7 | 17.2 | 32.6 | 33.7 | 5.72 | 43.2 | 42.6 | 42.6 | inhibition of growth at 10 µM (K562): 62%; inhibition of growth at 10 µM (NCI-H322M): 27.1%; inhibition of growth at 10 µM (NCI/ADR-RES): 34.5%; inhibition of growth at 10 µM (SK-MEL-2): 38.1%; inhibition of growth at 10 µM (HL-60(TB)): 14.8%; inhibition of growth at 10 µM (CCRF-CEM): 56.1%; inhibition of growth at 10 µM (HCT-15): 46.6%; inhibition of growth at 10 µM (Malme-3M): 12.8%; inhibition of growth at 10 µM (SK-MEL-5): 39.4%; inhibition of growth at 10 µM (U-251): 36.2%; inhibition of growth at 10 µM (HOP-92): 51.8%; inhibition of growth at 10 µM (HCT-116): 46.4%
2 | Cc1ccc(NC(=O)c2ccc(CN3CCN(C)CC3)cc2)cc1Nc1nccc(-c2cccnc2)n1 [IMATINIB] | -22 | 5 | 6 | 3.8 | 5.7 | 2.8 | -9.4 | 12.6 | 10.6 | 17.1 | 14.4 | 8.1 | 15.1 | -10 | 0.6 | 24.5 | 29.1 | 9.9 | -18.6 | 11.6 | inhibition of growth at 10 µM (COLO 205): -1.1%; inhibition of growth at 10 µM (NCI/ADR-RES): -0.5%; inhibition of growth at 10 µM (SR): 14.6%; inhibition of growth at 10 µM (HL-60(TB)): -6.8%; inhibition of growth at 10 µM (CCRF-CEM): 6.6%; inhibition of growth at 10 µM (HCT-15): 11.5%; inhibition of growth at 10 µM (Malme-3M): -13.7%; inhibition of growth at 10 µM (SK-MEL-5): 22.3%; inhibition of growth at 10 µM (U-251): 10.6%; inhibition of growth at 10 µM (HOP-92): 43.7%; inhibition of growth at 10 µM (HCT-116): 18.6%
3 | COc1ccccc1C(=O)Nc1cccc(-c2cc(=O)c3c(OC)c(OC)c(OC)cc3o2)c1 | 32.2 | 54.7 | 59 | 51.8 | 41 | 38.5 | 44 | 93.2 | 41.6 | 37.6 | 55.1 | 46.6 | 40.8 | 46.6 | 16.8 | 36.2 | 60.8 | 76.4 | 57.1 | 64.6 | inhibition of growth at 10 µM (K562): 63.6%; inhibition of growth at 10 µM (NCI-H322M): 56.4%; inhibition of growth at 10 µM (NCI/ADR-RES): 41.8%; inhibition of growth at 10 µM (SK-MEL-2): 68.8%; inhibition of growth at 10 µM (HL-60(TB)): 42.3%; inhibition of growth at 10 µM (CCRF-CEM): 84%; inhibition of growth at 10 µM (HCT-15): 58.5%; inhibition of growth at 10 µM (Malme-3M): 34.5%; inhibition of growth at 10 µM (SK-MEL-5): 75%; inhibition of growth at 10 µM (U-251): 61%; inhibition of growth at 10 µM (HOP-92): 100%; inhibition of growth at 10 µM (HCT-116): 63.3%
